Tests used:
[1] = target: Homeodomain-interacting protein kinase 2 (Homo sapiens) (UniProt Q9H2X6); assay: Inhibition of HIPK2 at 1 uM
[2] = target: Focal adhesion kinase 1 (Homo sapiens) (UniProt Q05397); assay: Inhibition of FAK at 1 uM
How it was run: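 Single-concentration screen using Ambit Bioscience KINOMEscan technology across a panel of 250–400 kinases. Per-kinase inhibition from this screen was summarized as S(90), the fraction of kinases inhibited by more than 90%.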

[3] = target: T1, Serine/threonine-protein kinase TAO1 (Homo sapiens) (UniProt Q7L7X3); assay: Inhibition of TAOK1 at 1 uM
T1 sequence (whole entry): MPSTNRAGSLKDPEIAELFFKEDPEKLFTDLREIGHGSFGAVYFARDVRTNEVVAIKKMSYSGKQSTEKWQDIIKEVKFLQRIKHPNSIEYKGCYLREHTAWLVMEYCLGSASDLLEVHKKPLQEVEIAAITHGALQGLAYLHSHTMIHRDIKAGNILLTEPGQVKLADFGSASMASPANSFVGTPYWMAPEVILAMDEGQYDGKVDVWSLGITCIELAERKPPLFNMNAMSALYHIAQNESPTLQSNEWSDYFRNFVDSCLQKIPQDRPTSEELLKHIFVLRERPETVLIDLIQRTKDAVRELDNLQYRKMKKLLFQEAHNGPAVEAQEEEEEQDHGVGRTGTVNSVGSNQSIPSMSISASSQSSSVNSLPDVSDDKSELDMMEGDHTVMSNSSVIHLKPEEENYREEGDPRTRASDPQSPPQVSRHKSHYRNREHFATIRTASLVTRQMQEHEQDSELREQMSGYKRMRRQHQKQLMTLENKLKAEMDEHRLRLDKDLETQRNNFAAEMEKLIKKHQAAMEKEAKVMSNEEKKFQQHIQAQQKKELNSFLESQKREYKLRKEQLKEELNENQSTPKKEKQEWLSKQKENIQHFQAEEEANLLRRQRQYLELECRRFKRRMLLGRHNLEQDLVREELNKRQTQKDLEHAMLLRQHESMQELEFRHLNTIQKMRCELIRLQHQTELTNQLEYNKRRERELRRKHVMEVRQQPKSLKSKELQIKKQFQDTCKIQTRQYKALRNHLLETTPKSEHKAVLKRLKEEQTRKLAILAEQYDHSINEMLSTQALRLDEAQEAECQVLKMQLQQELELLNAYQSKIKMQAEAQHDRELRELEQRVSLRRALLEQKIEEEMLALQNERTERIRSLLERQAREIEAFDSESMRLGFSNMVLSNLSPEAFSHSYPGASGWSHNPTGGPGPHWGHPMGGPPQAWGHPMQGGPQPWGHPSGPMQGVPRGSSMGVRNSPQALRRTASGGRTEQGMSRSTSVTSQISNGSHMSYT

[4] = target: Mitogen-activated protein kinase kinase kinase kinase 1 (Homo sapiens) (UniProt Q92918); assay: Inhibition of HPK1 at 1 uM
[5] = test system: Proto-oncogene tyrosine-protein kinase receptor Ret (Homo sapiens), P07949 [V804M]; assay: Inhibition of RET V804M mutant at 1 uM
[6] = target: T2, Mitogen-activated protein kinase kinase kinase 5 (Homo sapiens) (UniProt Q99683); assay: Inhibition of ASK1 at 1 uM
T2 sequence (whole entry): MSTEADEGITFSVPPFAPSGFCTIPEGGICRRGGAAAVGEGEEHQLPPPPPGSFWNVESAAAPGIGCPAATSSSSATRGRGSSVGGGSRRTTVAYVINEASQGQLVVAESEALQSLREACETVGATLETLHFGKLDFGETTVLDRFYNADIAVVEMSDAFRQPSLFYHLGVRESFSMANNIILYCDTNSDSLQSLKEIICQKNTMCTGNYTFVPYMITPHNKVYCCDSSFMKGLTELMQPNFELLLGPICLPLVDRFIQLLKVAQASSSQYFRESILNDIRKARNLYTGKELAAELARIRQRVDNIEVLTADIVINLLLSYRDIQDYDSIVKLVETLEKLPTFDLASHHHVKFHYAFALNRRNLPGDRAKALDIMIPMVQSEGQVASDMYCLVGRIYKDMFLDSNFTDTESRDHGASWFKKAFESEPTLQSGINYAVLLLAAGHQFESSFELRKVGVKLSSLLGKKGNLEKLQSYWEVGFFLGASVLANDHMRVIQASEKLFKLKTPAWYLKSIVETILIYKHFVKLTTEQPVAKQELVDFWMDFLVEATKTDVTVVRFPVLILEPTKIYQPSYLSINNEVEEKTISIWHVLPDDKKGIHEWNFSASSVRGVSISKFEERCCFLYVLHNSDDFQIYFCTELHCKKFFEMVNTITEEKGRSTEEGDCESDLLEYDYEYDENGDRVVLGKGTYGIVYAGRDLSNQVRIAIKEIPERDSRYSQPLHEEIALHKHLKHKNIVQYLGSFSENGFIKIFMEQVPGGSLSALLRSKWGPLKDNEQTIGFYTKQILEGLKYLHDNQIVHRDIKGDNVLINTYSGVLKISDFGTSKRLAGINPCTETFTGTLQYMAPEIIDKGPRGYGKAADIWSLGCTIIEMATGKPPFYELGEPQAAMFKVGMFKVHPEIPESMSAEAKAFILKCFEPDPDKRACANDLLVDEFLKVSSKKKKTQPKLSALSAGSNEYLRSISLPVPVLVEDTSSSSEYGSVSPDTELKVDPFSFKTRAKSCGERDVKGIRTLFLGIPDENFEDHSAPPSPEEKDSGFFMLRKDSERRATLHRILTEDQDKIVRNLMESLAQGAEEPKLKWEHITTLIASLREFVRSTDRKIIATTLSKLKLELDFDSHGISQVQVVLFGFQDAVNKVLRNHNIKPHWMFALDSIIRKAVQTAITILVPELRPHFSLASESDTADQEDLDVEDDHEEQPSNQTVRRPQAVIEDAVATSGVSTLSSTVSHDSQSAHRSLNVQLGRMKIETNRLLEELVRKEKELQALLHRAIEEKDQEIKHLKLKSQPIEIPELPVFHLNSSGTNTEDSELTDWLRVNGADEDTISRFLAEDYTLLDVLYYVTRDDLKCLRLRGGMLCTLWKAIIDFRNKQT
How it was run: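 Ambit KINOMEscan screen at a single concentration across a 250–400 kinase panel, recorded as percent inhibition. Selectivity was expressed as S(90), the fraction of kinases inhibited >90%.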

[7] = target: Mitogen-activated protein kinase kinase kinase 11 (Homo sapiens) (UniProt Q16584); assay: Inhibition of MLK3 at 1 uM
How it was run: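 Kinase-panel screen using KINOMEscan technology, with 250–400 kinases per panel. Each compound was tested at a single concentration, and inhibition of each kinase was recorded. Selectivity was summarised as S(90), the fraction of kinases inhibited by more than 90%.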

[8] = target: Myosin-IIIa (Homo sapiens) (UniProt Q8NEV4); assay: Inhibition of MYO3A at 1 uM

Chain of Homeodomain-interacting protein kinase 2 (Homo sapiens) (Q9H2X6 whole entry, looked up): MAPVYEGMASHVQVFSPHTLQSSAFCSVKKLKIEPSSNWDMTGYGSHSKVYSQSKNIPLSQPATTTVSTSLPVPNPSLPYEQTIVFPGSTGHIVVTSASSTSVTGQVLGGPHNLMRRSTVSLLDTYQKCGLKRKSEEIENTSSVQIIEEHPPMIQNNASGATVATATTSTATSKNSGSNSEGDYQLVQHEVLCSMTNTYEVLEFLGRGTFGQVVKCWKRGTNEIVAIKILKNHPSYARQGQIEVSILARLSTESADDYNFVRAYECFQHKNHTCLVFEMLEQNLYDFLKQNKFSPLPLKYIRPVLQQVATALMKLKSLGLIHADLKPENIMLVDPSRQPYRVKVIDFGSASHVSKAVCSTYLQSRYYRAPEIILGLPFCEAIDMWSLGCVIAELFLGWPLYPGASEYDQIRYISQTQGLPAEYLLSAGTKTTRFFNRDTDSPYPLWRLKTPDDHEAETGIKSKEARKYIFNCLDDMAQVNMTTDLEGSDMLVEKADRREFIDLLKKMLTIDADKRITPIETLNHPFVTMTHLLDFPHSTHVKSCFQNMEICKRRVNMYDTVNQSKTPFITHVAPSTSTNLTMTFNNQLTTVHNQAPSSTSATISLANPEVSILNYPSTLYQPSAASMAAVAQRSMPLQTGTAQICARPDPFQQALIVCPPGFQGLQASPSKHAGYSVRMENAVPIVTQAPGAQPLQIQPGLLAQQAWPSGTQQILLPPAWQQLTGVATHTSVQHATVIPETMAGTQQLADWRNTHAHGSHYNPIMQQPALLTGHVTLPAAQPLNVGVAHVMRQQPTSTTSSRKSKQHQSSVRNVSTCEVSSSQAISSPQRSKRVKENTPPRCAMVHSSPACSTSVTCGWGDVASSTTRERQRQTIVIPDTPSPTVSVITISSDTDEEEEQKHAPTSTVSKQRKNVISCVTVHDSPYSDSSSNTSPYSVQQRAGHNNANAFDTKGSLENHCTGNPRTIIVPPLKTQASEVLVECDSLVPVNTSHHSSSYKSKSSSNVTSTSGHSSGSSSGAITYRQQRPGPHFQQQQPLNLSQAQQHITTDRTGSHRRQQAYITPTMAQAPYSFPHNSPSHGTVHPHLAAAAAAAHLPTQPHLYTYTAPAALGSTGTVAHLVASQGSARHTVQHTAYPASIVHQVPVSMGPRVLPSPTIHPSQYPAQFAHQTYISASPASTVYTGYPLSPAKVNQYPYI
Chain of Mitogen-activated protein kinase kinase kinase kinase 1 (Homo sapiens) (Q92918 whole entry, looked up): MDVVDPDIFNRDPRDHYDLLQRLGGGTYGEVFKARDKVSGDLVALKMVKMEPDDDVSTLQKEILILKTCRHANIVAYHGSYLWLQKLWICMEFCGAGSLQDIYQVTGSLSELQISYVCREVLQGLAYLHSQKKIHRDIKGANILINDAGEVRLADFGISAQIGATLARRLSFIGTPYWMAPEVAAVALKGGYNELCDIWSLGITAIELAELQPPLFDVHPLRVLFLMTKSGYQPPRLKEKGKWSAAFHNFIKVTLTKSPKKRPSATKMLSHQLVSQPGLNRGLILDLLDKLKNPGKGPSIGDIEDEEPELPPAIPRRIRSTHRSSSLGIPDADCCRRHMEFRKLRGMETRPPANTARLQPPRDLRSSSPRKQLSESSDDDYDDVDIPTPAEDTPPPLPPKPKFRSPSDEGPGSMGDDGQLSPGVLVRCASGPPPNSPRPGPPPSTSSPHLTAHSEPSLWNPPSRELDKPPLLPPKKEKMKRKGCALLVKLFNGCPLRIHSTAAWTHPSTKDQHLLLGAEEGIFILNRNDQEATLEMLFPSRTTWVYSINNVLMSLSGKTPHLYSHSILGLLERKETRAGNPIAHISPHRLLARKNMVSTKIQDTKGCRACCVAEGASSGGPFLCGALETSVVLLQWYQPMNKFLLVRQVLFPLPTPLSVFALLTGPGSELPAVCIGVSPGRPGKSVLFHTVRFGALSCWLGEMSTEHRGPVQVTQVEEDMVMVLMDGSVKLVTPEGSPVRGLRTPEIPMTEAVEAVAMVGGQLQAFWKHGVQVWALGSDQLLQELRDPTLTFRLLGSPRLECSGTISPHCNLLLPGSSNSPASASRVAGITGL
Chain of Focal adhesion kinase 1 (Homo sapiens) (Q05397 2-1052 limits assumed): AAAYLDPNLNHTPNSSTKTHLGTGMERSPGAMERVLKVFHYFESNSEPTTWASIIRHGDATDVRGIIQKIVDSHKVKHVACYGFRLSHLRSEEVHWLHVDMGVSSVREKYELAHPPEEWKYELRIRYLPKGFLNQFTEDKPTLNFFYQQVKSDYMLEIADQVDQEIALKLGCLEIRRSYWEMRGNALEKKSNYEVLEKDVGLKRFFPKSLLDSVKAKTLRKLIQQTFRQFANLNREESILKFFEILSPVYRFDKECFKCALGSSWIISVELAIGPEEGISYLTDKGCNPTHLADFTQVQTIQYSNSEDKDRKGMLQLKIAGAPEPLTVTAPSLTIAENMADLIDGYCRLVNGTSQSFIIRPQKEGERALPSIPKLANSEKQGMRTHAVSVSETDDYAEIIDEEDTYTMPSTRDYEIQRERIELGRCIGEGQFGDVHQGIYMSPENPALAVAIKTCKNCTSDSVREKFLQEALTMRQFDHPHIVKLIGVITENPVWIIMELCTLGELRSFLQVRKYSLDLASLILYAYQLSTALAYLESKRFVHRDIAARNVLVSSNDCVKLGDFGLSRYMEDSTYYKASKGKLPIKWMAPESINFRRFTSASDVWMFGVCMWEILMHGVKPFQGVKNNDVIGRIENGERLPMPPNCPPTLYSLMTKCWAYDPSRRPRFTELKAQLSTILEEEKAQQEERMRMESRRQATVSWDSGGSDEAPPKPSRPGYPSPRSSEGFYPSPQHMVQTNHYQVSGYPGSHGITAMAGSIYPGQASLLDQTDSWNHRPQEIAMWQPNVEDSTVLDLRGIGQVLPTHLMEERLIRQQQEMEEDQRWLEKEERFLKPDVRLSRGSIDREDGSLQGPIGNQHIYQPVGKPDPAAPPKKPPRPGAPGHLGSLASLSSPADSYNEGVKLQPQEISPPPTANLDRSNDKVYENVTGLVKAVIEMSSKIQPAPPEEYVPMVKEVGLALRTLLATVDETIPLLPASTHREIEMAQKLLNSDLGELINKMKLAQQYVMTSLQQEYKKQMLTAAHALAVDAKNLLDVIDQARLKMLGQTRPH
Chain of Proto-oncogene tyrosine-protein kinase receptor Ret (Homo sapiens), P07949 [V804M] (P07949 whole entry V804M): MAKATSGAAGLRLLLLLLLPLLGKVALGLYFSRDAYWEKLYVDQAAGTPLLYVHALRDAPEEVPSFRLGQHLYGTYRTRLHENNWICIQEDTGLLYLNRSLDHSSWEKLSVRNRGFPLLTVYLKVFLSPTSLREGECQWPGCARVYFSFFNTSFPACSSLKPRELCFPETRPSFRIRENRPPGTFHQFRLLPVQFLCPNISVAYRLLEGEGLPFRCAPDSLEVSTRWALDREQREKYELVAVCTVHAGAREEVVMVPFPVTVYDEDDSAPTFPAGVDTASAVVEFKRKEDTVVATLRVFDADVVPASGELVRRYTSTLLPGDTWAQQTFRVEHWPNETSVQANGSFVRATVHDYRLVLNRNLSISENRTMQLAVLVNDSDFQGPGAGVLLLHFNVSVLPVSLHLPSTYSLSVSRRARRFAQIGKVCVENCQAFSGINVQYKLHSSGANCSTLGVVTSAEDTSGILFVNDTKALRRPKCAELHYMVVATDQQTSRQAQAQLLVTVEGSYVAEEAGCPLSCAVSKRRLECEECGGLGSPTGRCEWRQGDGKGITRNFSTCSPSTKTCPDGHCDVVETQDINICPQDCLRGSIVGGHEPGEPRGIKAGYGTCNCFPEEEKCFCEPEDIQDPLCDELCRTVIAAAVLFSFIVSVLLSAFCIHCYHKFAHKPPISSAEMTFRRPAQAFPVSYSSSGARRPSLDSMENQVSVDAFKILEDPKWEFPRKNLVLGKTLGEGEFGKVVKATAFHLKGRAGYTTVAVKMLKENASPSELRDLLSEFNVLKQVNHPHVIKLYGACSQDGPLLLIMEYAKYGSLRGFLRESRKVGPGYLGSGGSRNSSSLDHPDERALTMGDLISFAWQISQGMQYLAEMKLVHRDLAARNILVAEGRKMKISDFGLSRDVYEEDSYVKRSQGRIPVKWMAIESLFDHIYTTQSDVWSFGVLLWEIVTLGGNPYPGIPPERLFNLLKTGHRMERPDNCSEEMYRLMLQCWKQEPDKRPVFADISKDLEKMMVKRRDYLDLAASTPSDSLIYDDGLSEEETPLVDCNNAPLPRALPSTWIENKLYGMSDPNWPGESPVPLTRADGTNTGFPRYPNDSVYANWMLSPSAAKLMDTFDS
Chain of Mitogen-activated protein kinase kinase kinase 11 (Homo sapiens) (Q16584 whole entry, looked up): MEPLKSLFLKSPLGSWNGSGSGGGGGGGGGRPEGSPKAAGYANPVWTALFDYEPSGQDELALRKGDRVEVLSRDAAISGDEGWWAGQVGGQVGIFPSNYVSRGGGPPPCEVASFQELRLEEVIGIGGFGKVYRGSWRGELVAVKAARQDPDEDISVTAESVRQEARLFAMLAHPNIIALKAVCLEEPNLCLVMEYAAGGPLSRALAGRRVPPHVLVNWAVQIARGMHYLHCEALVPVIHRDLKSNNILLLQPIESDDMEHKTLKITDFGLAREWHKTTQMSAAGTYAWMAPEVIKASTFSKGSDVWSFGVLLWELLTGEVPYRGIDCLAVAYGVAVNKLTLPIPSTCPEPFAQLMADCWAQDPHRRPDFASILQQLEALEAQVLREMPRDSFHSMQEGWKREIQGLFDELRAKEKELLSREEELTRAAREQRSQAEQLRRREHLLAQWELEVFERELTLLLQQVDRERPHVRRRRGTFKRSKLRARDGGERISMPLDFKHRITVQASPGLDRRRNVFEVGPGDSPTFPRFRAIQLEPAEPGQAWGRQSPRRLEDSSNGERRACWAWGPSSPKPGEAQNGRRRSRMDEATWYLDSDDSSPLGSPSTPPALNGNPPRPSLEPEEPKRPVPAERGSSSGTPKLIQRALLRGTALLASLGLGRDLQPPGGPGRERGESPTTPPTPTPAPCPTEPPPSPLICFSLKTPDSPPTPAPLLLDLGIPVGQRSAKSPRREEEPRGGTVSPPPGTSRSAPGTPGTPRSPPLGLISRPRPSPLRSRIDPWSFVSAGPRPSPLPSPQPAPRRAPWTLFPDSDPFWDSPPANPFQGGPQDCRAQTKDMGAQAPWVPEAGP

Structure (SMILES)	inhibition [1]	inhibition [2]	inhibition [3]	inhibition [4]	inhibition [5]	inhibition [6]	inhibition [7]	inhibition [8]
O=C(c1ccc(-c2cnc3c(c2)N(Cc2cc(Cl)ccc2C(F)(F)F)CCN3)cc1)N1CCC(N2CCCC2)CC1		98.9%		88.7%		< 50%	< 50%	
COC1CCN(C(=O)c2ccc(-c3cnc4c(c3)N(Cc3cc(Cl)ccc3C(F)(F)F)CCN4)cc2)CC1		94%				< 50%	< 50%	
CN1CCN(c2ccc(-c3cnc4c(c3)N(Cc3cc(F)ccc3F)CCN4)cn2)CC1	< 50%	67.2%	< 50%	< 50%	< 50%	< 50%	< 50%	< 50%
CN1CCN(c2ccc(-c3cnc4c(c3)N(Cc3c(F)ccc(F)c3Cl)CCN4)cn2)CC1	< 50%	83%	< 50%	< 50%	< 50%	< 50%	< 50%	< 50%
CN1CCN(c2ccc(-c3cnc4c(c3)N(Cc3cc(Cl)ccc3Cl)CCN4)cn2)CC1	< 50%	94%	< 50%	< 50%	< 50%	< 50%	< 50%	< 50%

Continued, values first:

inhibition [1]	inhibition [2]	inhibition [3]	inhibition [4]	inhibition [5]	inhibition [6]	inhibition [7]	inhibition [8]	Structure (SMILES)
< 50%	98%	< 50%	< 50%	< 50%	< 50%	< 50%	< 50%	CN1CCN(c2ccc(-c3cnc4c(c3)N(Cc3cc(Cl)ccc3C(F)(F)F)CCN4)cn2)CC1
					< 50%	< 50%		O=C(O)c1ccc(-c2cnc3c(c2)N(Cc2cc(Cl)ccc2C(F)(F)F)CCN3)cc1
< 50%	100%	< 50%	< 50%	76%	< 50%	< 50%	< 50%	FC(F)(F)c1ccc(Cl)cc1CN1CCNc2ncc(-c3ccnc(N4CCNCC4)c3)cc21
< 50%	100%	< 50%	< 50%	< 50%	< 50%	< 50%	< 50%	CC(=O)N1CCN(c2cc(-c3cnc4c(c3)N(Cc3cc(Cl)ccc3C(F)(F)F)CCN4)ccn2)CC1
	84.4%				< 50%	< 50%		O=C(c1ccc(-c2cnc3c(c2)N(Cc2cc(Cl)ccc2C(F)(F)F)CCN3)cc1)N1CCCCC1

Source: ChEMBL document CHEMBL1165965, “Synthesis and structure-activity relationships of 1,2,3,4-tetrahydropyrido[2,3-b]pyrazines as potent and selective inhibitors of the anaplastic lymphoma kinase” (Bioorg Med Chem, 2010)
